Measured values reported in the RNAGym collection of RNA variant scans (doi:10.1101/gad.245936.114).
This sample holds only a part of the variants without activity.

B1: tRNA (parent)
chain: CUCUCGGUAGCCAAGUUGGUUUAAGGCGCAAGACUUUAAUUUAUCACUACGAAAUCUUGAGAUCGGGCGUUCGACUCGCCCCCGGGAGAUUUUUUCCUCGAGCAA

Variants of: B1
Test: nonsense suppression (GFP-seq) (ratio to wild type); higher = more function; SUP4oc tRNA, yeast GFP reporter sort-seq
In short: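 Each variant's nonsense suppression (GFPSEQ) is a cell-share-weighted bin median GFP/RFP relative to the unmutated parent tRNA. Yeast with genome-integrated tRNA variants from a ~3% random-mutation library, a galactose-driven GFP ochre reporter and RFP were grown in raffinose/galactose medium with 80 mg/L adenine, then sorted into GFP/RFP bins for Illumina sequencing. Variants needed ≥100 reads and ≥30 cells.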

| Variant | nonsense suppression |
| --- | --- |
| CUCCCGGUAGCCAAGUUGGUUUAAGGCGCAAGGCUUUAAUUUAUCACUACGAAAUCUUGAGAUCGGGCGUUCGACUCGCCCCCGGGAGAUUUUUUCCUCGAGCAA | 0.0434 |
| CUCUCGGUAGCCAAGUUGCUUUAAGGCGCAAGACUUUAAUUUAUCACUACGAAAUUCUGAGAUCGGGCGUUCGACUCGCCCCCGGGAGAUUUUUUCCUCGAGCAA | ≤ 0.026 |
| CUCUCGGUAGCCAAGUUGGUUUAAGGCGCAAGACUUUAAUUUAUCACUACGAAAUCUUGAAAUCGGGCCUUCGACUCGCCCCCGGGAGAUUUUUUCCUCGAGCAA | 0.0625 |
| CUCUCGGUAGCCAAGUUGGUCUAAGGCGCAAGACUUUAAUUUAUCACUACGAAAUCUUGAGAUCGGACGUUCGACUCGCCCCCGGGAGAUUUUUUCCUCGAGCAA | 0.0282 |
| CUCUCGGUAGCCAAGUUGGUUUACGGCGCAAGACUUUAAUUUAUCACUACGAAAUCUUGAGAACGGGCGUUCGACUCGCCCCCGGGAGAUUUUUUCCUCGAGCAA | 0.636 |
| CUCCCGGUCGCCAAGUUGGUUUAAGGCGCAAGACUUUAAUUUAUCACUACGAAAUCUUGAGAUCGGGCGUUCGACUCGCCCCCGGGAGAUUUUUUCCUCGAGCAA | 1.02 |
| CUCUAGGUCGCCAAGUUGGUUUAGGGCGCAAGACUUUAAUUUAUCACUACGAAAUCUUGAGAUCGGGCGUUCGACUCGCCCCCGAGAGAUUUUUUCCUCGAGCAA | ≤ 0.026 |
| CUCUCGGUAGCCAAGGUGGUUUAAGGCGCAAGACUUUAAUUUAUCACUACGAAAUCUUGAGAUCGGGCGUUCGACUCGCCCCCGGGAGAUUUUUUCCUCGAGCAA | 1 |
| CUCUCGGUAGCCAAGUCGGUUUAAGGCGCAAGACUUUAAUUUAUCACUACGAAACCUUGAGAUCGGGCGUUCGACUCGCCCCCGGGAGAUUUUUUCCUCGAGCAA | 0.444 |
| CUCUCGGUAGCCAAGUUGGUUAAAGGCGCAAGACUUUAAUUUAUCACUACGAAAUCUUGAGAUCGGGCGUUCGAAUCGCCCCCGGGAGCUUUUUUCCUCGAGCAA | ≤ 0.026 |
| CUCUCGGUAGCCAAGUUGGUUUAAGGCGCAAGACUUUAAUUUAUCACUACGAAAUCUUGAGAUCGGGCGUUGGACUCGCCCCCGGGAUAUUUUUUCCUCGAGCAA | ≤ 0.026 |
| CUCUCGGUAGCCAAGUUGGUUUAAGGCGCAAGACUUUAAUUUAUCACUACGAAAUCUUGAGAUCGGGCGUUCGACUCGCUCCCGAGAGAUUUUUUCCUCGAGCAA | 0.733 |
| CUCUCGGUAGCCAAGUUGGAUUAAGGCGCAAGACUUUAAUUUAUCACUACGAAAUCUUGAGAACGGGCGUUCGACUCGCCCCCGGGAGAUUUUUUCCUCGAGCAA | 0.187 |
| CUCUCGGUAGCCAAGUUGGUUAAAUGCGCAAGACUUUAAUUUAUCACUACGAAAUCUUGAGAUCGGGCGUUCGACUCGCCCCCGGGAGAUUUUUUCCUCGAGCAA | 0.0283 |
| CUCUUGGUAGCCCAGUUGGUUUAAGGCGCAAGACUUUAAUUUAUCACUACGAAAUCUUGAGAUCGGGCGUUCGACUCGCCCCCGGGAGAUUUUUUCCUCGAGCAA | 0.0679 |
| CUCUCGGUAGCCCAGUUGGUUUAAGGCGCAAGACUUUAAUUUAUCACUACGAAAUCUUGAGAUCGGGCGUUCGACUCGCCCCCGGGGGAUUUUUUCCUCGAGCAA | 0.127 |
| CUCUCGGUAGCCGAGUUGGUUUAAGGCGCAAGACCUUAAUUUAUCACUACGAAAUCUUGAGAUCGGGCGUCCGACUCGCCCCCGGGAGAUUUUUUCCUCGAGCAA | ≤ 0.026 |
| CUCUCGGUAGCCCAGUUGGUUUAAGGCGCAAGACUUUAAUUUAUCACUACGAAGUCUUGAGAUCGGGCGUUCCACUCGCCCCCGGGAGAUUUUUUCCUCGAGCAA | ≤ 0.026 |
| CUCUCGGUUGCCAAGUUGGUUUAAGGCGCAAGACUUUAAUUUAUCACUACGAAAUCGUGAGAUCCGGCGUUCGACUCGCCCCCGGGAGAUUUUUUCCUCGAGCAA | ≤ 0.026 |
| CUCUCGGUAGCCAAGUUGGUUUAAGGCGCAAGACUUUAAUUUAUCACUACGAAAACUUGAGAUCGGUCGUUCGACUCGCCCCCGGGAGAUUUUUUCCUCGAGCAA | ≤ 0.026 |
| CUCCCGGUAGCCAAGUUGGUUUAAGGCGCAAGAGUUUAAUUUAUCACUACGAAAUCUUGAGAUCGGGCGUUCGACUCGCCCCCGGGAGAUUUUUUCCUCGAGCAA | 0.0649 |
| CUCUCGGUAGCCAAGUUGGUUUAAGGCGCAGGACUUUAAUUUAUCACUACGAACUCUUGAGAUCGGGCGUUCGACUCGCCCCCGGGAGAUUUUUUCCUCGAGCAA | 0.0977 |
| CUCUCGGUAGCCAGGUUGGUUUAAGGCGCAGGACUUUAAUUUAUCACUACGAAAUCUUGAGAUCGGGCGUUCGACUCGCCCCCGGGAGAUUUUUUCCUCGAGCAA | 0.0611 |
| CCCUCGGUAGCCAAGUUGGUUUAAGGCGCAAGACUUUAAUUUAUCACUACGAAAUGUUGAGAUCGGGCGUUCGACUCGCCCCCGGGAGAUUUUUUCCUCGAGCAA | ≤ 0.026 |
| CUCUCGGUAGCCAAGUUGGUUUAAGGCGCAAGACUUUAAUUUAUCACUACGAAAUAUUGAGAUCGGGCAUUCGACUCGCCCCCGGGAGAUUUUUUCCUCGAGCAA | ≤ 0.026 |
| CUCUCGGUAGCCAAGUGGGUUUAAGGCGCAAGACUUUAAUUUAUCACUACGAAAUCUUGAGAUCGGGCGUUCGACUCGCCCCCGGGAGAUUUUUUCCUCGAGCAA | 0.999 |
| CUCUCGGUAGCUAAGUUGGUUUAAAGCGCAAGACUUUAAUUUAUCACUACGAAAUCUUGAGAUCGGGCGUUCGGCUCGCCCCCGGGAGAUUUUUUCCUCGAGCAA | ≤ 0.026 |
